Experimental data published in ChEMBL document CHEMBL3352311, “Discovery of novel 3-benzylquinazolin-4(3H)-ones as potent vasodilative agents” (Bioorg Med Chem Lett, 2014).
pEC50: −log10 of the molar value. One block for each compound: values may come before it. Active and inactive are the calls of the source. The rule behind the calls is not given here.

Key:
[1] = Vasodilative activity in isolated Sprague-Dawley rat mesenteric arterial ring assessed as reduction in KCl-induced contraction by wire myograph method; type: functional; conditions: Mesenteric artery
Method in brief: (§1)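 Isolated rat mesenteric arterial rings were precontracted with 60 mM KCl MOPS solution and then exposed to the compound. Relaxation was expressed as pEC50 and Emax (%), given as mean ± deviation. DMSO served as vehicle control and nitrendipine as reference.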

[2] = Vasodilative activity in isolated Sprague-Dawley rat mesenteric arterial ring assessed as reduction in KCl-induced contraction by wire myograph method relative to control; type: functional; conditions: Mesenteric artery; method in brief: as §1
Rattus norvegicus [3] = experiment: Antihypertensive activity in spontaneously hypertensive rat assessed as reduction in diastolic blood pressure at 2 mg/kg, po measured after 1 hr; type: functional, Artery
Method in brief: (§2)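 Oral dosing in spontaneously hypertensive rats, n = 8 per group. Vehicle was NMP/PEG400/H2O 1:7:2 at 5 ml/kg, and vehicle alone served as control. DBP and SBP (mmHg) were recorded before dosing (0 h) and 1 h after. The reported value is the reduction from the 0 h reading. Doses tested ranged from 0.5 to 8.0 mg/kg, with nitrendipine 2.0 mg/kg as positive drug.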

Rattus norvegicus [4] = experiment: Antihypertensive activity in spontaneously hypertensive rat assessed as reduction in systolic blood pressure at 2 mg/kg, po measured after 1 hr; type: functional, Artery; method in brief: as §2
Rattus norvegicus [5] = experiment: Antihypertensive activity in spontaneously hypertensive rat assessed as reduction in diastolic blood pressure at 4 mg/kg, po measured after 1 hr; type: functional, Artery; method in brief: as §2
Rattus norvegicus [6] = experiment: Antihypertensive activity in spontaneously hypertensive rat assessed as reduction in systolic blood pressure at 4 mg/kg, po measured after 1 hr; type: functional, Artery; method in brief: as §2
[7] = Vasodilative activity in isolated Sprague-Dawley rat mesenteric arterial ring assessed as reduction in phenylephrine-induced contraction at 1 to 10 uM pre-incubated for 30 mins before phenylephrine addition by wire myograph method; type: functional; conditions: Mesenteric artery
Method in brief: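 Rat mesenteric artery segments were pretreated with compound at 10^-5 M or 10^-6 M for 30 min. Contraction induced by phenylephrine was then recorded.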

Rattus norvegicus [8] = experiment: Antihypertensive activity in spontaneously hypertensive rat assessed as reduction in diastolic blood pressure at 0.5 mg/kg, po measured after 1 hr; type: functional, Artery; method in brief: as §2
Rattus norvegicus [9] = experiment: Antihypertensive activity in spontaneously hypertensive rat assessed as reduction in diastolic blood pressure at 1 mg/kg, po measured after 1 hr; type: functional, Artery; method in brief: as §2
Rattus norvegicus [10] = experiment: Antihypertensive activity in spontaneously hypertensive rat assessed as reduction in diastolic blood pressure at 8 mg/kg, po measured after 1 hr; type: functional, Artery; method in brief: as §2
Rattus norvegicus [11] = experiment: Antihypertensive activity in spontaneously hypertensive rat assessed as reduction in systolic blood pressure at 0.5 mg/kg, po measured after 1 hr; type: functional, Artery; method in brief: as §2
Rattus norvegicus [12] = experiment: Antihypertensive activity in spontaneously hypertensive rat assessed as reduction in systolic blood pressure at 1 mg/kg, po measured after 1 hr; type: functional, Artery; method in brief: as §2
Rattus norvegicus [13] = experiment: Antihypertensive activity in spontaneously hypertensive rat assessed as reduction in systolic blood pressure at 8 mg/kg, po measured after 1 hr; type: functional, Artery; method in brief: as §2
Rattus norvegicus [14] = experiment: Antihypertensive activity in spontaneously hypertensive rat assessed as reduction in diastolic blood pressure at 4 mg/kg, po measured after 0.5 hrs; type: functional, Artery
Method in brief: (§3)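 Time course in spontaneously hypertensive rats given 4.0 mg/kg orally in NMP/PEG400/H2O 1:7:2 vehicle (5 ml/kg). A vehicle-only group was included. DBP and SBP were followed at successive times after dosing, and the reduction from the pre-dose blood pressure was reported.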

Rattus norvegicus [15] = experiment: Antihypertensive activity in spontaneously hypertensive rat assessed as reduction in diastolic blood pressure at 4 mg/kg, po measured after 2 hrs; type: functional, Artery; method in brief: as §3
Rattus norvegicus [16] = experiment: Antihypertensive activity in spontaneously hypertensive rat assessed as reduction in diastolic blood pressure at 4 mg/kg, po measured after 4 hrs; type: functional, Artery; method in brief: as §3
Rattus norvegicus [17] = experiment: Antihypertensive activity in spontaneously hypertensive rat assessed as reduction in diastolic blood pressure at 4 mg/kg, po measured after 6 hrs; type: functional, Artery; method in brief: as §3
Rattus norvegicus [18] = experiment: Antihypertensive activity in spontaneously hypertensive rat assessed as reduction in diastolic blood pressure at 4 mg/kg, po measured after 8 hrs; type: functional, Artery; method in brief: as §3
Rattus norvegicus [19] = experiment: Antihypertensive activity in spontaneously hypertensive rat assessed as reduction in systolic blood pressure at 4 mg/kg, po measured after 0.5 hrs; type: functional, Artery; method in brief: as §3
Rattus norvegicus [20] = experiment: Antihypertensive activity in spontaneously hypertensive rat assessed as reduction in systolic blood pressure at 4 mg/kg, po measured after 2 hrs; type: functional, Artery; method in brief: as §3
Rattus norvegicus [21] = experiment: Antihypertensive activity in spontaneously hypertensive rat assessed as reduction in systolic blood pressure at 4 mg/kg, po measured after 4 hrs; type: functional, Artery; method in brief: as §3
Rattus norvegicus [22] = experiment: Antihypertensive activity in spontaneously hypertensive rat assessed as reduction in systolic blood pressure at 4 mg/kg, po measured after 6 hrs; type: functional, Artery; method in brief: as §3
Rattus norvegicus [23] = experiment: Antihypertensive activity in spontaneously hypertensive rat assessed as reduction in systolic blood pressure at 4 mg/kg, po measured after 8 hrs; type: functional, Artery; method in brief: as §3
Rattus norvegicus [24] = experiment: Antihypertensive activity in orally dosed spontaneously hypertensive rat assessed as reduction in systolic blood pressure; type: functional, organism-based; conditions: Artery; method in brief: as §2
Rattus norvegicus [25] = experiment: Antihypertensive activity in orally dosed spontaneously hypertensive rat assessed as reduction in diastolic blood pressure; type: functional, organism-based; conditions: Artery; method in brief: as §2

SMILES: COc1cc2ncn(Cc3ccc(C#N)cc3)c(=O)c2cc1OC
pEC50 [1]: 4.30
Emax [2]: 85.6%

SMILES: COc1ccc(-n2cnc3cc(OC)c(OC)cc3c2=O)cc1
pEC50 [1]: 4.20
Emax [2]: 96.3%

SMILES: COc1cc2ncn(Cc3ccc(OCc4ccncc4)c(OC)c3)c(=O)c2cc1OC
pEC50 [1]: 4.70
Emax [2]: 93.5%

SMILES: COc1cc(Cn2cnc3cc(OC)c(OC)cc3c2=O)ccc1O
pEC50 [1]: 4.50
Emax [2]: 87.6%

SMILES: CCOC(=O)C1=C(C)NC(C)=C(C(=O)OC)C1c1cccc([N+](=O)[O-])c1 (stereo unspecified) [NITRENDIPINE]
pEC50 [1]: 8.40
Emax [2]: 104%
Activity (Rattus norvegicus [3]): 30 mmHg
Activity (Rattus norvegicus [4]): 51 mmHg

SMILES: COc1cc2ncn(Cc3ccc(OCc4ccc(F)cc4)cc3)c(=O)c2cc1OC
pEC50 [1]: 4.00
Emax [2]: 50.3%

SMILES: COc1cc2ncn(Cc3ccc(OCc4ccccc4)c(OC)c3)c(=O)c2cc1OC
pEC50 [1]: 6.40
Emax [2]: 103%
Activity (Rattus norvegicus [5]): 19 mmHg
Activity (Rattus norvegicus [6]): 48 mmHg
Activity [7]: Active

SMILES: COc1ccc(COc2ccc(Cn3cnc4cc(OC)c(OC)cc4c3=O)cc2OC)cc1OC
pEC50 [1]: 5.50
Emax [2]: 99.7%

SMILES: COc1cc2ncn(Cc3ccc(OCc4cccc(F)c4)c(OC)c3)c(=O)c2cc1OC
pEC50 [1]: 6.00
Emax [2]: 99.6%

SMILES: COc1cc2ncn(Cc3ccc(OCc4ccc(F)cc4)c(OC)c3)c(=O)c2cc1OC
pEC50 [1]: 6.60
Emax [2]: 103%
Activity (Rattus norvegicus [5]): 34 mmHg
Activity (Rattus norvegicus [3]): 18 mmHg
Activity (Rattus norvegicus [6]): 60 mmHg
Activity (Rattus norvegicus [4]): 41 mmHg
Activity (Rattus norvegicus [8]): 9 mmHg
Activity (Rattus norvegicus [9]): 15 mmHg
Activity (Rattus norvegicus [10]): 43 mmHg
Activity (Rattus norvegicus [11]): 12 mmHg
Activity (Rattus norvegicus [12]): 28 mmHg
Activity (Rattus norvegicus [13]): 64 mmHg
Activity (Rattus norvegicus [14]): 20 mmHg
Activity (Rattus norvegicus [15]): 23 mmHg
Activity (Rattus norvegicus [16]): 17 mmHg
Activity (Rattus norvegicus [17]): 10 mmHg
Activity (Rattus norvegicus [18]): 0 mmHg
Activity (Rattus norvegicus [19]): 46 mmHg
Activity (Rattus norvegicus [20]): 42 mmHg
Activity (Rattus norvegicus [21]): 36 mmHg
Activity (Rattus norvegicus [22]): 21 mmHg
Activity (Rattus norvegicus [23]): 2 mmHg
Activity [7]: Active
Activity (Rattus norvegicus [24]): Dose-dependent effect
Activity (Rattus norvegicus [25]): Dose-dependent effect

SMILES: COc1cc2ncn(Cc3ccc(OCc4cccnc4)c(OC)c3)c(=O)c2cc1OC
pEC50 [1]: 6.20
Emax [2]: 98.4%

SMILES: COc1ccc(Cn2cnc3cc(OC)c(OC)cc3c2=O)cc1
pEC50 [1]: 4.60
Emax [2]: 100%

SMILES: COc1cc2ncn(Cc3cc(OC)c(OC)c(OC)c3)c(=O)c2cc1OC
pEC50 [1]: 6.30
Emax [2]: 104%

SMILES: COc1cc2ncn(Cc3ccc(OCc4ccc(F)cc4)c(F)c3)c(=O)c2cc1OC
pEC50 [1]: 5.10
Emax [2]: 99.1%

The remaining compounds from weak to strong by pEC50 [1], led by results:

pEC50 [1]: 4.00
SMILES: O=c1c2ccc(F)cc2ncn1Cc1ccc(F)cc1
Emax [2]: 78.3%

pEC50 [1]: 4.10
SMILES: COc1ccc(Cn2cnc3cc(F)ccc3c2=O)cc1
Emax [2]: 87.7%

pEC50 [1]: 4.20
SMILES: O=c1c2ccc(Cl)cc2ncn1Cc1ccc(F)cc1
Emax [2]: 101%

pEC50 [1]: 4.20
SMILES: COc1cc2ncn(Cc3ccc([N+](=O)[O-])cc3)c(=O)c2cc1OC
Emax [2]: 86.2%

pEC50 [1]: 4.30
SMILES: COc1ccc(Cn2cnc3cc(Cl)ccc3c2=O)cc1
Emax [2]: 97%

pEC50 [1]: 4.30
SMILES: O=c1c2cc(Br)ccc2ncn1Cc1ccc(F)cc1
Emax [2]: 96.4%

pEC50 [1]: 4.40
SMILES: COc1cc2ncn(Cc3ccccc3)c(=O)c2cc1OC
Emax [2]: 98.2%

pEC50 [1]: 4.40
SMILES: COc1cc2ncn(Cc3ccccc3Cl)c(=O)c2cc1OC
Emax [2]: 98.3%

pEC50 [1]: 4.50
SMILES: COc1cc2ncn(Cc3ccccc3C)c(=O)c2cc1OC
Emax [2]: 97.3%

pEC50 [1]: 4.50
SMILES: COc1cc2ncn(Cc3ccc(OC)c(OCc4ccccc4)c3)c(=O)c2cc1OC
Emax [2]: 95%

pEC50 [1]: 4.60
SMILES: COc1cc2ncn(Cc3ccc(F)cc3)c(=O)c2cc1OC
Emax [2]: 97.8%

pEC50 [1]: 4.70
SMILES: COc1ccc(Cn2cnc3cc4c(cc3c2=O)OCO4)cc1
Emax [2]: 101%

pEC50 [1]: 4.90
SMILES: COc1cc2ncn(Cc3ccc(OCc4ccc(Cl)cc4Cl)c(OC)c3)c(=O)c2cc1OC
Emax [2]: 97.8%

pEC50 [1]: 5.00
SMILES: COc1cc2ncn(Cc3ccc(OCc4ccc(F)cc4)c(Cl)c3)c(=O)c2cc1OC
Emax [2]: 98.9%

pEC50 [1]: 5.10
SMILES: COc1cc2ncn(Cc3ccc4c(c3)OCO4)c(=O)c2cc1OC
Emax [2]: 98.6%
